From PubChem
SENP8 block-1: inhibitors of human SENP8 protease. Q96LD8. purified SENP8, Z-RLRGG-aminoluciferin cleavage, luminescence. inhibition, % at 10 µM. 1.2% of 330,000 active. AID 2540; in the data active = inhibition above about 50%
SENP8 block-2: inhibitors of human SENP8 protease. Q96LD8. recombinant SENP8, Nedd8 substrate fluorescence. inhibition, % at 20 µM. 0.64% of 360,000 active. AID 602440; in the data active = inhibition mostly above about 40%, no sharp cut-off; inactive = mostly below about 27%
SENP1 inh: SENP1 (human) catalytic domain inhibition. 0.21% of 360,000 active. recombinant SENP1 catalytic domain, CyPet-SUMO1-YPet FRET cleavage. Q9P0U3. inhibition, % at 10 µM;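 active = inhibition at least 30% at 10 µM, raw YFP signal under a set limit, fluorescence ratio 0.5 to 1.5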;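 note: 0% = enzyme with DMSO and 100% = no enzyme wells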
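Material: hSENP1 catalytic domain, recombinant; medium: Tris pH 8 with BME, BSA, NP40 and catalase; compound: single concentration of 10 µM compound, 0.5% DMSO final; technique: FRET read of cyan and yellow fluorescence; timing: 50 min enzyme reaction, room temperature, light-protected; reagent: SFCypet-SUMO1-SFYpet substrate at 25 nM; control set: no-enzyme low, enzyme-DMSO high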
SENP7 inh: blocks the human protease SENP7; recombinant SENP7, Z-RLRGG-aminoluciferin luminescence, 40 min; inhibition, % at 5 µM; 1.5% of 330,000 active;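 active = inhibition above about 50% at the single test dose, limit read from the data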;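 note: plate controls were DMSO with enzyme for no effect and no enzyme buffer wells for full effect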
Target sequence (Q9BQF6 706-1050 limits assumed): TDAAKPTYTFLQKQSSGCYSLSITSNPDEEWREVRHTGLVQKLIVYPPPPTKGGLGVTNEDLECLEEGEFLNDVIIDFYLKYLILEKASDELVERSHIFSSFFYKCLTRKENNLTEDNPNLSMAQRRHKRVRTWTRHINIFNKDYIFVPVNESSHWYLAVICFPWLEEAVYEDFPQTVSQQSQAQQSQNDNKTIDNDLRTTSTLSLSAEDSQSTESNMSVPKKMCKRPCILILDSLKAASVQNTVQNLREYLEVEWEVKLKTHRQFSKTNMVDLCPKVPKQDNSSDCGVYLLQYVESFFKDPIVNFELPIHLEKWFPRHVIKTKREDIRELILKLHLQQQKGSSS
SENP6 block: inhibitors of human SENP6 protease | Q9GZR1 | Recombinant SENP6 catalytic domain, aminoluciferin luminescence | inhibition, % at 10 µM | 1.8% of 330,000 active | AID 2599;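 active = inhibition above about 50% at the single tested dose, limit read from the data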;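 note: plate controls were DMSO wells with enzyme for no effect and DMSO wells lacking enzyme for full effect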
SENP8 confirm: confirmation of human SENP8 protease inhibitors | Recombinant SENP8, Z-RLRGG-aminoluciferin luminescence, 60 min | shares compounds with SENP7 inh | inhibition, % at 12.5 µM | 40% of 6,200 active;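 active = mean inhibition across replicates above about 50%, limit read from the data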
SENP6 confirm: confirmation of human SENP6 protease inhibitors | inhibition, % at 12.5 µM | AID 488915 | 58% of 6,200 active | shares compounds with SENP7 inh | recombinant SENP6, Z-RLRGG-aminoluciferin luminescence
SENP7 conf: confirmation of human SENP7 protease inhibitors | recombinant SENP7, Z-RLRGG-aminoluciferin luminescence, 40 min | inhibition, % at 12.5 µM | 69% of 6,200 active | shares compounds with SENP7 inh
Casp3 SENP sel: caspase-3 inhibition (SENP selectivity assay); 60% of 6,200 active; inhibition, % at 12.5 µM; purified caspase-3, Z-DEVD-aminoluciferin luminescence, 60 min; shares compounds with SENP7 inh;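 active = mean inhibition above about 50%, limit read from the data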;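 note: plate controls were enzyme with DMSO for no effect and wells without caspase-3 for full effect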
Target sequence (P42574 28-227 limits assumed): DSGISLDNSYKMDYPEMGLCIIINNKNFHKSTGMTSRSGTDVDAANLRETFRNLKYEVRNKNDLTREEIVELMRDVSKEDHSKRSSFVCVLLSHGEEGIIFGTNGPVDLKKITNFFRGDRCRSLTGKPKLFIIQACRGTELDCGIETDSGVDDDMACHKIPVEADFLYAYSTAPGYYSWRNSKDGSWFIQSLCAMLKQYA
SENP luc ctr: counter-screen for SENP inhibitors: luminescence interference | shares compounds with SENP7 inh | Pre-incubated SENP8/Z-RLRGG-aminoluciferin, luciferase luminescence interference | inhibition, % at 12.5 µM | 39% of 6,200 active;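 active = mean inhibition above about 50% when retested at one dose, limit read from the data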;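 note: plate controls were DMSO wells with completed reaction for no effect and substrate without enzyme for full effect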
* hit, by the source's call; . = no result shown. Hits are enriched below; roughly 2.5% of the tested compounds scored in any of these assays.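 Rule for the calls, unless noted: active = mean inhibition above about 50% in the one-dose retest (limit read from the data); inactive = the rest.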

SMILES	SENP8 block-1	SENP8 block-2	SENP1 inh	SENP7 inh	SENP6 block	SENP8 confirm	SENP6 confirm	SENP7 conf	Casp3 SENP sel	SENP luc ctr
COc1ccc(CCNC(=O)CCn2c(SCC(=O)N3CCCC3)nc3ccccc3c2=O)cc1OC	-1.1	10.7	1.1	1.6	70.1*	11.9	3.5	0.5	-2.8	-2.2
COc1ccc(-c2nnc(-c3ccc(F)cc3)o2)cc1	56.5*	-96.5	-0.2	68.8*	57.8*	8.5	8.7	12.4	1.2	8.2
O=C(Nc1ccccc1)c1ccc2c(c1)OCCO2	77.4*	28.8	-1.4	85.3*	93.1*	-23.1	77.1*	96.7*	91.9*	83.9*
COc1ccc(S(=O)(=O)NNC(=O)c2cc3cc4ccccc4nc3s2)cc1	3.4	-88.7	-0.1	3.8	-6.4	.	.	.	.	.
COc1ccc(OC)c(NC(=O)C2CCN(C(=O)C3CC(=O)N(c4ccc(C)cc4)C3)CC2)c1 (stereo not given)	-5.5	15.2	0.2	11.5	-8.5	.	.	.	.	.
O=C(CNc1cccc2ccccc12)N/N=C/c1ccc(C(=O)O)cc1	57.8*	-199.3	-7.0	30.0	70.8*	-7.8	-3.4	-4.9	4.0	3.1
O=C(Nc1ccc(NC(=O)c2ccccn2)cc1)C(=O)Nc1ccc2c(c1)OCCO2	6.4	-38.7	1.9	-7.0	-18.7	.	.	.	.	.
COc1ncnc2sc(-c3ccccc3)cc12	96.8*	2.8	-2.7	98.6*	93.2*	96.0*	95.3*	99.9*	95.1*	91.6*
Cc1ccc2nc(NC(=O)CCCc3nc4ccccc4s3)sc2c1	5.7	3.4	-8.2	8.8	16.6	.	.	.	.	.
Nc1ccc(C#Cc2ccccc2)cc1	3.4	-7.0	2.0	13.2	32.7	.	.	.	.	.
Cc1cccc(NC(=S)NC(C)C(c2ccccc2)N2CCN(C)CC2)c1C (stereo not given)	1.1	12.2	3.3	-8.6	-12.9	.	.	.	.	.
COc1ccc(N/N=C(/N=Nc2nc(C)cc(=O)[nH]2)c2ccccc2)cc1	36.3	19.4	4.9	34.6	68.1*	13.2	11.4	25.4	48.2	28.7
O=C(O)COCc1nc2ccccc2s1	-2.7	22.2	2.5	-6.1	3.0	.	.	.	.	.
Cc1ccc(-c2nc3cc(C)ccc3o2)cc1	89.1*	-34.0	-0.4	90.4*	90.4*	58.1*	77.1*	93.8*	78.5*	32.7
NC(N)=N/N=C(\N=Nc1ccccc1)c1ccc(Cl)cc1	.	23.1	0.5	.	.	.	.	.	.	.
O=C(Nc1ccc(Cl)cc1)c1ccc2c(c1)OCO2	37.4	22.0	0.0	76.0*	73.3*	37.4	54.4*	88.1*	73.5*	17.5
CC(C)CC(=O)Nc1ncc([N+](=O)[O-])s1	-6.9	36.2	-6.8	4.1	-4.1	.	.	.	.	.
COc1ccccc1NC(=S)N1CCCc2ccccc21	0.0	13.9	-0.6	0.8	17.7	.	.	.	.	.
COc1ccc(-c2cn(Cc3ccc(C(=O)c4ccccc4)cc3)nn2)cc1	77.0*	.	.	63.9*	79.5*	13.5	62.6*	16.6	64.2*	-4.2
O=C(NNc1cc(N2CCOCC2)nc(N2CCOCC2)n1)c1ccc(Cl)c(Cl)c1	10.5	4.9	-64.5	14.1	48.8	.	.	.	.	.
N/C(=N\OC(=O)c1ccccc1)c1cccnc1	24.1	-7.2	-0.9	55.6*	39.3	16.0	17.1	60.9*	72.5*	37.6
Oc1c(C=NCc2ccccc2)sc2ccccc12	-5.9	-28.9	-159.7	-5.3	6.5	.	.	.	.	.
Cc1ccc(Oc2cc(-n3nc(C)cc3C)ncn2)cc1	20.2	16.4	1.3	46.5	53.8*	36.8	38.7	73.4*	38.2	23.8
Clc1cccc(/C=N/N2CCN(Cc3ccccc3)CC2)c1	-15.4	9.6	-0.1	-3.7	-19.5	.	.	.	.	.
CCn1c(CC(=O)Nc2ccc(OC)cc2)nnc1SCC(=O)N1CCOCC1	-10.7	5.8	1.8	7.5	-14.0	.	.	.	.	.
SMILES	SENP8 block-1	SENP8 block-2	SENP1 inh	SENP7 inh	SENP6 block	SENP8 confirm	SENP6 confirm	SENP7 conf	Casp3 SENP sel	SENP luc ctr
O=c1c2ccccc2nnn1COc1cccc(Cl)c1	35.9	3.8	1.6	35.0	57.5*	14.3	57.9*	48.0	49.4	1.7
CCCc1cc(C(=O)NNC(=S)Nc2cccc(C)c2)cs1	80.0*	10.3	-0.2	94.3*	78.9*	33.1	26.5	7.7	3.6	20.6
O=C(/C=C/c1cccs1)N1CCCC1	5.5	5.3	-1.7	7.4	2.0	.	.	.	.	.
Cc1cccc(/C=N/NC(=O)c2cc(-c3cccnc3)nc3c2c(C)nn3-c2ccccc2)c1	-8.5	-170.9	-15.8	76.7*	14.4	4.2	-5.3	-5.4	-4.8	-3.1
Cc1ccc(C)c(C2=NNC(=O)CC2)c1	2.2	14.9	0.9	-3.4	-20.5	.	.	.	.	.
Cc1ccc(NC(=S)N/N=C/c2c(C)nn(-c3ccccc3)c2N2CCCC2)cc1	-3.2	-95.4	-1.3	-8.8	1.5	.	.	.	.	.
CCOC(=O)c1cnc(-c2ccccc2)nc1N	23.8	10.1	1.1	50.6*	69.2*	53.2*	54.1*	81.2*	69.9*	51.9*
O=c1oc(Nc2ccccc2F)nc2ccccc12	54.2*	-139.2	2.5	42.3	76.2*	4.1	98.8*	103.2*	99.3*	98.0*
O=S(=O)(/N=C(/Nc1nc2ccccc2s1)c1ccccc1)c1ccccc1	60.1*	-8.0	1.6	14.9	71.7*	0.6	6.6	8.7	11.9	22.8
C/C(=N\NC(=O)CNc1cccc2ccccc12)c1ccccc1	54.2*	-350.6	-13.2	19.1	72.7*	-0.1	4.2	10.0	0.7	-0.1
NC(=O)c1ccccc1OCc1nc2ccccc2s1	36.7	-20.8	-3.3	37.9	47.9	.	.	.	.	.
O=C(Nc1ccc2c(c1)OCCO2)c1ccc(Cl)cc1	59.4*	3.4	1.2	73.4*	81.2*	46.5	74.8*	92.4*	76.1*	14.3
C/C(=N\NC(=O)c1cc2ccccc2cc1O)c1cc2ccccc2o1	-9.4	-131.8	28.7	-8.6	10.5	.	.	.	.	.
S=C(NCc1ccccc1)Nc1cccc2ccccc12	13.9	-265.4	-0.3	2.7	14.2	.	.	.	.	.
CC1(C)CC[C@]2(CO)[C@@H](O)C[C@]3(C)C(=CCC4[C@@]5(C)CC[C@H](O)C(C)(C)C5CC[C@]43C)[C@@H]2C1 (stereo not given in full)	-3.1	.	.	-2.2	-2.8	.	.	.	.	.
COC(=O)c1ccc(C(=O)OC)c(NC(=O)C2CC(=O)N(C3CCCC3)C2)c1 (stereo not given)	.	8.7	0.5	.	.	.	.	.	.	.
CCOC(=O)[C@]12CCCC=C1N(Cc1ccco1)C(=O)[C@H](CC(=O)N1CCSCC1)C2	.	19.8	2.8	.	.	.	.	.	.	.
CC(Sc1nnc(NC2CCCCC2)s1)C(=O)Nc1ccc2c(c1)C(=O)c1ccccc1C2=O (stereo not given)	-9.6	17.4	-8.3	-3.8	-1.7	.	.	.	.	.
